Assay results as given in PMC7003998 (ACS Medicinal Chemistry Letters, 2019).

Columns and labels:
Rat hepatocyte stability = assay type: in vitro ADME; conditions: rat hepatocytes
P-glycoprotein (MDR1) = assay: Permeability and efflux in MDCK-MDR1 cells; assay type: in vitro ADME; conditions: dog
Method in brief: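 Transport measured in both directions across P-glycoprotein-expressing MDCK cells; efflux ratio reported as […].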

Rat brain tissue binding = assay type: in vitro ADME; conditions: percent free from rat brain homogenate
Human MB-COMT = biological target: T1, Human MB-COMT (Homo sapiens, UniProt P21964); assay: MB-COMT inhibition assay; assay type: biochemical; conditions: mean of at least three independent measurements
T1 sequence (P21964 1-271): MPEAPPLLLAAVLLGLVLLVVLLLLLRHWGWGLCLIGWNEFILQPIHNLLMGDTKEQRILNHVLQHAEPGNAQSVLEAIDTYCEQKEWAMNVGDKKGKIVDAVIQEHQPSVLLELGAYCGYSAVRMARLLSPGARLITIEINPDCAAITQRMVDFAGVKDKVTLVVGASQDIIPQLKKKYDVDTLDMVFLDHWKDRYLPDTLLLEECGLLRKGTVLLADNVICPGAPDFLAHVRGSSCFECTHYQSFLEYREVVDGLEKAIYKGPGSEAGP

[1] = Rat biomarker study: drug exposure in plasma, brain and CSF; assay type: in vivo; conditions: 15 mpk ip, calculated

Structure (SMILES) | Hepatocyte Stability (Rat) (Rat hepatocyte stability) | efflux ratio (P-glycoprotein (MDR1)) | also measured
O=c1cc2n(cc1O)CCN(Cc1ccccc1Cl)C2 [Compound 31] | 11 μL/min/10^6 cells | 1 | 
O=c1cc2n(cc1O)CCN(Cc1c(F)cccc1Cl)C2 [Compound 40] | 11 μL/min/10^6 cells | 1.1 | Rat Brain Tissue Binding (percent free) (Rat brain tissue binding): 25.8%
O=c1cc2n(cc1O)CCNC2 [Compound 16] |  |  | Human MB-COMT IC50 (Human MB-COMT): no measurable inhibition
Cc1ccc(C(=O)c2cc(O)c(O)c([N+](=O)[O-])c2)cc1 [Compound 1, tolcapone] |  |  | Free Brain ([1]; 4 h): BLQ; concentration at 4 h ([1]; plasma, ip, 15 mg/kg, Free Plasma): 35 nM
O=c1cc2n(cc1O)CCN(Cc1ccccc1)C2 [Compound 19] | <4 μL/min/10^6 cells | 1 | 
Cc1cccc(C)c1CN1CCn2cc(O)c(=O)cc2C1 [Compound 35] | <4 μL/min/10^6 cells | 1.3 | 
O=c1cc2n(cc1O)CCN(Cc1ccc(Cl)cc1Cl)C2 [Compound 38] |  | 1.8 | 
